# High-throughput results deposited in PubChem by several laboratories.
# A selection: hits, their analogues and other compounds. The true share with any hit is near 0.86%.
# CXCR6 inh – CXCR6 receptor inhibitors, primary screen, cell-based, beta-arrestin, luminescence, CHO-K1 PathHunter, 1536-well; inhibition, % at 20 µM; 360,000 compounds, 0.36% hits; in the data active means inhibition above about 34%, passing the limit was not always enough;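 further: antagonist mode with CXCL16 agonist at 10 nM final; 0% = 10 nM CXCL16 with DMSO and 100% = unstimulated wells without agonist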
# Target sequence (O00574 whole entry, looked up): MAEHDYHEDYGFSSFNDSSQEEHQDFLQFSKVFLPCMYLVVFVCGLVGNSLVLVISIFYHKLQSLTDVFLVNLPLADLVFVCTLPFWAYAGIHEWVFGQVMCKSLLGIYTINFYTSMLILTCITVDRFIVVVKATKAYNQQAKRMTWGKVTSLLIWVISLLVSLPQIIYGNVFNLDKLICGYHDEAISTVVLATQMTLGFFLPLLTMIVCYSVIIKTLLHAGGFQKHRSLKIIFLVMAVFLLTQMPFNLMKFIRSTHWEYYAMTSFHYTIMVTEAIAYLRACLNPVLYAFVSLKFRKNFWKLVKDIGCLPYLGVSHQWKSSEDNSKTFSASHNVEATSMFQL
# DAGLB inh – DAGLB lipase inhibitors, primary screen, biochemical, fluorescence, HTS; Diacylglycerol lipase-beta (Homo sapiens), Q8NCG7; HEK293T DAGLB membrane lysate, EnzChek fluorogenic substrate; inhibition, % at 5.17 µM; 340,000 compounds, 0.059% hits; AID 504411, 2011; in the data active means inhibition above about 34%;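 further: 0% = enzyme with vehicle and 100% = wells lacking enzyme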
# APJ antag – antagonists of human apelin receptor APJ, primary screen, CHO-K1 cells, beta-arrestin complementation, luminescence; P35414; inhibition, % at 20 µM; 330,000 compounds, 0.32% hits;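 active means inhibition above about 40% at 20 µM, limit read from the data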;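 further: cells challenged with 10 nM apelin-13 agonist together with compound; plate controls were apelin-13 plus DMSO wells for no effect and DMSO wells lacking apelin-13 for full effect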
# APJ agonist – agonists of human apelin receptor APJ, primary screen, CHO-K1 cells, PathHunter beta-arrestin, luminescence; 330,000 compounds, 0.11% hits; 0% DMSO wells, 100% apelin; P35414; activation, % at 20 µM;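 active means activation more than six SD over the plate average, tested at 20 µM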;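 further: 0% = DMSO alone and 100% = apelin-13 at 10 nM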
#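 system = engineered CHO-K1 APJ arrestin reporter cells | input = 1000 cells per well | timing = overnight seeding, 90 min compound at 25 °C, 1 h detection | measured by = enzyme-fragment complementation luminescence | read-out = beta-arrestin recruitment to APJ as agonist activity, luminescent signal | control set = negative DMSO alone, positive Apelin-13 at 10 nM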
# iPSC survival up – enhancers of single-cell hiPSC survival, primary screen, ATPlite luminescence. AID 602274, 2012. survival enhancement, % at 20 µM. 100% = ROCK inhibitor wells, 0% = DMSO. 360,000 compounds, 0.044% hits; in the data active means survival enhancement above about 18%;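 further: cells exposed to compounds for 16 hours before the ATP read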
# CCR6 antagonist – CCR6 receptor antagonists, primary screen, cell-based, CHO-K1, luminescence, beta-arrestin, uHTS | 340,000 compounds, 0.49% hits | inhibition, % at 20 µM | C-C chemokine receptor type 6 (Homo sapiens), P51684 | AID 493098, 2011 | CHO-K1 CCR6 PathHunter beta-arrestin, CCL20-stimulated;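 active means compounds whose inhibition of the agonist-driven luminescence signal at 20 µM reaches about 50%, limit read from the data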;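 further: cells stimulated with CCL20 at 14 nM final; plate controls were DMSO with CCL20 for no effect and DMSO without agonist for full effect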
# * = called active by the depositor; x = no result given.
SMILES,CXCR6 inh,DAGLB inh,APJ antag,APJ agonist,iPSC survival up,CCR6 antagonist
CC(=O)C(Cc1ccccc1)NC(=O)COC(=O)c1ccc(-n2cnnn2)cc1 (stereo not drawn),-4.2,-0.5,0.8,-5.5,-2.0,5.6
COc1ccc(-c2nc(NC(=O)CSCCO)sc2C)cc1,-4.7,1.7,-0.3,-1.5,0.5,-4.0
O=c1[nH]c(/C=C/c2cccc3ccccc23)nc2ccccc12,7.7,-12.2,-1.4,-2.2,1.9,0.8
Cn1c(=O)c2c(ncn2CC(=O)NCc2cccnc2)n(C)c1=O,3.7,-4.1,13.1,0.1,26.5*,-3.6
CCN1C(=O)/C(=C2/C=Cc3ccccc3N2CC)SC1=S,20.6,24.5,16.0,-5.9,-0.2,32.6
CCCCn1c(NC(=O)c2ccc(F)cc2)c(C#N)c2nc3ccccc3nc21,x,x,56.1*,-9.4,x,x
Cc1ccc(C(=O)NC(=S)Nc2cccc3c(C)cc(C)nc23)cc1,19.6,-5.3,0.6,-0.7,-0.5,50.7*
O=C(CN1C(=O)c2ccccc2S1(=O)=O)Nc1cc(S(=O)(=O)N2CCCCC2)ccc1Cl,-0.3,1.0,-44.3,-5.4,-0.4,6.9
Cn1c(=O)c([N+](=O)[O-])c(Cl)c2ccccc21,88.4*,1.4,x,x,-0.2,100.8*
O=C(NNC(=S)NC(=O)C12CC3CC(CC(C3)C1)C2)c1ccncc1,30.7,2.1,27.9,-8.9,0.0,50.7*
CCOC(=O)[C@]12CCC=C1N(CCC1=CCCCC1)C(=O)[C@H](CC(=O)N1CCCCC1)C2,-0.9,x,x,x,-0.2,x
CCOC(=O)COc1ccc2ccccc2c1/C=C/[N+](=O)[O-],17.3,0.5,x,x,-1.0,74.7*
O=C1C2C(C(=O)N1/N=C/c1ccc([N+](=O)[O-])o1)C1C=CC2C12CC2 (stereo not drawn),-14.1,1.9,-70.2,2.8,-1.8,4.3
Cc1cc(C(=O)OCC(=O)c2ccc(Cl)c([N+](=O)[O-])c2)c2cccc(C)c2n1,26.2,-1.4,10.7,-5.2,2.2,44.5
COC(=O)c1sc(N)c(C(=O)OC)c1CSc1nc2sc3c(c2c(=O)n1C)CCC3,52.2*,-0.2,6.9,-10.8,-2.1,49.6
COc1ccccc1N=c1scc(-c2ccc3c(c2)NC(=O)CO3)n1CC1CCCO1 (stereo not drawn),25.4,2.4,17.7,-9.6,2.4,34.8
Nc1nn2c(-c3ccccc3)cc(=O)[nH]c2c1N=Nc1ccc(O)cc1,10.7,15.8,23.6,-4.3,-1.4,32.4
Cc1c(C(=O)NCCNc2ncc(C(F)(F)F)cc2Cl)cccc1[N+](=O)[O-],0.5,-2.5,-5.2,-1.3,0.8,24.1
COc1ccc(/C=C2\CN(Cc3ccccc3)C/C(=C\c3ccc(OC)c(O)c3)C2=O)cc1O,51.6*,6.8,11.1,1.6,-0.7,19.5
NC(=O)c1ccccc1NC(=O)Nc1ccc(F)c(Cl)c1,-8.8,1.3,8.4,-3.5,-1.4,-6.8
COc1cc(/C=C2\COC/C(=C\c3ccc(O)c(OC)c3)C2=O)ccc1O,40.7*,0.2,44.2*,-9.2,-0.8,56.0*
Cc1cccc(NC(=O)Oc2ccc(Cl)c3cccnc23)c1,45.7*,2.9,x,x,0.3,x
Cc1nnc(SCC(=O)NC(=O)Nc2ccc3c(c2)OCCO3)n1N,-17.6,-1.0,6.9,-4.0,1.2,6.2
COc1ccc(-c2ccc(CN3C(C)C(=O)N(Cc4cn(CCC5OCCCO5)nn4)CCS3(=O)=O)cc2)cc1 (stereo not drawn),-3.6,-2.6,x,x,-1.1,x
Cc1cc(C(=O)N/N=C/c2cc(N=Nc3ccccc3)ccc2O)n[nH]1,16.0,20.3,x,x,-1.5,60.8*
CN1CCN(c2ncnc3c2ncn3[C@H]2CN(Cc3ccc(F)cc3)C[C@@H](CO)O2)CC1,0.1,x,x,x,3.7,x
CCN(CC)C(=O)C1=C(C)N(Cc2ccc(OC)cc2)C(=O)C(CC(=O)NC(c2ccccc2)c2ccccc2)C1 (stereo not drawn),1.8,-0.8,x,x,-0.1,x
